A short description of data set [1]: Apparent permeability in human Caco2 cells. Format: ADME, cell-based. As to conditions: Caco-2.
A short description of data set [2]: Lipophilicity, log D of the compound. The note with it: octanol/water. Format: physicochemical.
Data set [3] in a line: Stability in human liver microsomes assessed as compound remaining after 60 mins. Format: ADME, Microsome. As to conditions: read-out: Stability. The method in brief: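 Human liver microsomes incubated with compound for 60 minutes; value reported as % of compound remaining.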
The target in data set [4] is T1, Nuclear receptor ROR-gamma (Homo sapiens, UniProt P51449).
T1 sequence (P51449 whole entry): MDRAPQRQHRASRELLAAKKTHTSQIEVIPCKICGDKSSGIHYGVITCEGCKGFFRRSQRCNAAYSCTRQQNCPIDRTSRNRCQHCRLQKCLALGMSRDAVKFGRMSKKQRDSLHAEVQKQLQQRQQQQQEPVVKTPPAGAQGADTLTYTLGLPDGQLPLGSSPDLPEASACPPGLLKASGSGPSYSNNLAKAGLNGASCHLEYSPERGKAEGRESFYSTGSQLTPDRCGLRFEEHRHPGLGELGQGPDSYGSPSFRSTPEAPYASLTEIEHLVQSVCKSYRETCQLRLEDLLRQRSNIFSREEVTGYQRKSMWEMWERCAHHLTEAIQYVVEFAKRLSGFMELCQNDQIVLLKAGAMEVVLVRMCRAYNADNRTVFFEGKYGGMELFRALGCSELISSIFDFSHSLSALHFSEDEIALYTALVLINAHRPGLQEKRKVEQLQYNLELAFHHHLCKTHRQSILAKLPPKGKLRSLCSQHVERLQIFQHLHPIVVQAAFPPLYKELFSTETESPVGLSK
The data set can be described thus: Inhibition of human GAL4-fused RORgamma LBD transcriptional activity expressed in CHOK1 cells after 2 days by luciferase reporter gene assay. Format: cell-based.

The text below walks through data of ChEMBL document CHEMBL4480411, “Discovery of Second Generation RORγ Inhibitors Composed of an Azole Scaffold” (J Med Chem, 2019).

Structures are written as SMILES.

For the compound `Cc1ccc(NC(=O)CC(CCO)c2nnc(CCCC(C)C)n2C2CC2)c(C)c1` (racemic), the Papp in data set [1] worked out at 11 ×10⁻⁶ cm/s. In addition, the logD in data set [2] came out at 3.5. The remaining at 1 h in data set [3] was determined as 21%. In addition, in data set [4], the response was half-maximal at 440 nM (EC50).
Consider `Cc1ccc(NC(=O)C[C@H](CCC(=O)[O-])c2noc(-c3nnc(CC(C)C)s3)c2C2CC2)c(Cl)c1.[Na+]`, for which the apparent permeability (Papp) in data set [1] was determined as 10 ×10⁻⁶ cm/s. Besides, in data set [2], the logD is 3.4. Moreover, the remaining at 1 h in data set [3] came to 78%. In data set [4], this compound yielded an EC50 of 56 nM.
Compound `CC(C)(C)C(F)(F)c1cc(-c2onc([C@@H](CCC(=O)O)CC(=O)Nc3ccc(Cl)cc3F)c2C2CC2)no1` came in with a log distribution coefficient (logD) in data set [2] of 4.2. The remaining at 1 h in data set [3] was 107%. In addition, the half-maximal effective concentration (EC50) in data set [4] turned out to be 7 nM.
Take `Cc1ccc(NC(=O)C[C@H](CCC(=O)[O-])c2noc(-c3ncc(CC(C)C)o3)c2C2CC2)c(Cl)c1.[Na+]`: in data set [1], the Papp was 32 ×10⁻⁶ cm/s. For the same compound, the logD in data set [2] is 3.7. Besides, the remaining at 1 h in data set [3] turned out to be 75%. This compound also yielded an EC50 in data set [4] of 660 nM.
Regarding `Cc1ccc(NC(=O)CCc2nnc(CCCC(C)C)n2C2CC2)c(C)c1`, in data set [1], the Papp is 36 ×10⁻⁶ cm/s. The logD in data set [2] turned out to be 3.9. In addition, the remaining at 1 h in data set [3] amounted to 27%.
On to `Cc1ccc(NC(=O)CC(CCN)c2nnc(CCCC(C)C)n2C2CC2)c(C)c1` (racemic), for which the Papp in data set [1] is 0.2 ×10⁻⁶ cm/s. In data set [2], the log distribution coefficient (logD) was determined as 3.1. Moreover, in data set [3], the remaining at 1 h is 88%. Further, the EC50 in data set [4] is over 20000 nM.
In the case of `Cc1ccc(NC(=O)C[C@H](CCC(=O)[O-])c2noc(-c3csc(CC(C)C)n3)c2C2CC2)c(Cl)c1.[Na+]`, the apparent permeability coefficient (Papp) in data set [1] stood at 34 ×10⁻⁶ cm/s. The compound further displayed a logD in data set [2] of 3.8. In data set [3], the remaining at 1 h was found to be 82%. For the same compound, it took 3800 nM to reach a half-maximal effect in data set [4] (EC50).
The corresponding values for `Cc1ccc(NC(=O)C[C@H](CCC(=O)[O-])c2noc(-c3noc(CC(C)C)n3)c2C2CC2)c(Cl)c1.[Na+]` are 25 ×10⁻⁶ cm/s, 3.6, 90% and 62 nM.
`CCN(c1ccc(C(O)(C(F)(F)F)C(F)(F)F)cc1)S(=O)(=O)c1ccc([N+](=O)[O-])cc1` yielded a half-maximal effective concentration (EC50) in data set [4] of 190 nM.
Take `Cc1ccc(NC(=O)C[C@H](CCC(=O)O)c2noc(-c3ccc(CC(C)C)cc3)c2C2CC2)c(Cl)c1`: in data set [1], the Papp is 16 ×10⁻⁶ cm/s. The same compound had a logD in data set [2] of 4.8. In data set [3], the remaining at 1 h was found to be 80%. In data set [4], this compound yielded an EC50 of 44 nM.
For `Cc1ccc(NC(=O)C[C@H](CCC(=O)[O-])c2noc(-c3cc(CC(C)C)on3)c2C2CC2)c(Cl)c1.[Na+]`, in that order: 36 ×10⁻⁶ cm/s, 3.9, 74% and 14 nM.
For `Cc1ccc(NC(=O)CC(CCC(=O)O)c2nnc(CCCC(C)C)n2C2CC2)c(C)c1` (racemic), in that order: 0.2 ×10⁻⁶ cm/s, 2.9, 91% and over 20000 nM.
Consider `Cc1ccc(NC(=O)C[C@H](CCC(=O)[O-])c2noc(-c3ncc(CC(C)C)s3)c2C2CC2)c(Cl)c1.[Na+]`, for which, in data set [1], the Papp stood at 28 ×10⁻⁶ cm/s. This compound also came in with a pH-dependent lipophilicity (logD) in data set [2] of 4. Also, in data set [3], the remaining at 1 h worked out at 82%. The compound also registered an EC50 in data set [4] of 120 nM.
In data set [2], `Cc1ccc(NC(=O)C[C@H](CCC(=O)O)c2noc(-c3cc(C(F)(F)C(C)(C)C)on3)c2C2CC2)c(Cl)c1` had a logD of 4.3. The remaining at 1 h in data set [3] was found to be 77%. This compound also returned an EC50 in data set [4] of 6 nM.
In turn, `Cc1ccc(NC(=O)C[C@H](CCC(=O)O)c2noc(-c3cc(C(F)(F)C(C)C)on3)c2C2CC2)c(Cl)c1` displayed a pH-dependent lipophilicity (logD) in data set [2] of 4. Moreover, the remaining at 1 h in data set [3] amounted to 74%. Further, in data set [4], a half-maximal response (EC50) required 7 nM.
Take `CNC(=O)CCC(CC(=O)Nc1ccc(C)cc1C)c1nnc(CCCC(C)C)n1C1CC1` (racemic): the Papp in data set [1] stood at 1.5 ×10⁻⁶ cm/s. The compound further returned a logD in data set [2] of 3.5. For the same compound, the remaining at 1 h in data set [3] was determined as 65%. The same compound showed an EC50 in data set [4] of 6400 nM.
For `Cc1ccc(NC(=O)CC(CCC(=O)N(C)C)c2nnc(CCCC(C)C)n2C2CC2)c(C)c1` (racemic), in that order: 7 ×10⁻⁶ cm/s, 3.8, 45% and 2700 nM.
For `Cc1ccc(NC(=O)CC(CCN(C)C)c2nnc(CCCC(C)C)n2C2CC2)c(C)c1` (racemic), in that order: 0.8 ×10⁻⁶ cm/s, 3.3, 85% and 19000 nM.
In data set [2], `CC(C)(C)C(F)(F)c1cc(-c2onc([C@@H](CCC(=O)O)CC(=O)Nc3ccc(F)cc3Cl)c2C2CC2)no1` yielded a logD of 4. In addition, the remaining at 1 h in data set [3] amounted to 90%. Also, the concentration for a half-maximal effect (EC50) in data set [4] amounted to 6 nM.
As to `CC(=O)NCCC(CC(=O)Nc1ccc(C)cc1C)c1nnc(CCCC(C)C)n1C1CC1` (racemic), the Papp in data set [1] was 1.3 ×10⁻⁶ cm/s. In data set [2], this compound had a logD of 3.5. Besides, the remaining at 1 h in data set [3] came to 39%. A half-maximal response in data set [4] (EC50) required 11000 nM.
Consider `CC(=O)N1C[C@H](C(=O)Nc2ccc(C)cc2C)[C@@H](c2nnc([C@H]3C[C@@H](CC(C)C)C3)n2C2CC2)C1`, for which the apparent permeability coefficient (Papp) in data set [1] came out at 20 ×10⁻⁶ cm/s. Besides, the pH-dependent lipophilicity (logD) in data set [2] came out at 4.3. Besides, the remaining at 1 h in data set [3] came to 61%.
`Cc1ccc(NC(=O)CC(CCC(N)=O)c2nnc(CCCC(C)C)n2C2CC2)c(C)c1` (racemic): the Papp in data set [1] amounted to 0.8 ×10⁻⁶ cm/s. The pH-dependent lipophilicity (logD) in data set [2] is 3.4. Also, the remaining at 1 h in data set [3] worked out at 44%. The compound also gave an EC50 in data set [4] of 16000 nM.
For `Cc1ccc(NC(=O)C[C@H](CCC(=O)[O-])c2noc(-c3cc(CC(C)C)no3)c2C2CC2)c(Cl)c1.[Na+]`, in that order: 28 ×10⁻⁶ cm/s, 3.8, 54% and 12 nM.
Compound `Cc1ccc(NC(=O)C[C@H](CCC(=O)O)c2noc(-c3cc(C(F)(F)CC(C)C)on3)c2C2CC2)c(Cl)c1` yielded a pH-dependent lipophilicity (logD) in data set [2] of 4.4. Further, the remaining at 1 h in data set [3] was 78%. This compound also came in with an EC50 in data set [4] of 8 nM.
As for `Cc1ccc(NC(=O)C[C@H](CCC(=O)O)c2noc(-c3cc(CCC(C)C)on3)c2C2CC2)c(Cl)c1`, in data set [2], the logD stood at 4.3. For the same compound, the remaining at 1 h in data set [3] came out at 79%. In data set [4], the EC50 turned out to be 8 nM.
Take `Cc1ccc(NC(=O)C[C@H](CCC(=O)[O-])c2noc(-c3cnc(CC(C)C)s3)c2C2CC2)c(Cl)c1.[Na+]`: the apparent permeability coefficient (Papp) in data set [1] is 34 ×10⁻⁶ cm/s. The same compound displayed a log distribution coefficient (logD) in data set [2] of 3.8. Moreover, in data set [3], the remaining at 1 h is 54%. The same compound yielded a concentration giving a half-maximal response (EC50) in data set [4] of 17 nM.
As for `Cc1ccc(NC(=O)C[C@H](CCC(=O)O)c2noc(-c3cc(CC(C)(C)C)on3)c2C2CC2)c(Cl)c1`, the logD in data set [2] was determined as 4.2. In addition, the remaining at 1 h in data set [3] was 84%. In data set [4], a half-maximal response (EC50) required 7 nM.
